From ChEMBL document CHEMBL2093137, “WHO-TDR NTD Screening”
Values after ≈ are worked out from the molar mass of the structure shown.

Columns and labels:
[1] = system: Onchocerca ochengi; experiment: WHO-TDR: Onchocerciasis; format: functional; parameters: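 at 12.5 µM on microfilariae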
In short: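 Percent inhibition and IC50 describe activity against microfilariae of Onchocerca ochengi or Onchocerca lienalis, used as animal-pathogen substitutes for the human parasite. The compounds tested made up a 10,000-member diverse library from Life Chemicals.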

[2] = system: Leishmania infantum; experiment: WHO-TDR: Leishmaniasis; format: functional, organism-based, Mus musculus; details: Macrophage
In short: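 Values are IC50 figures for antiparasitic potency. They come from a whole-organism screen of a 10,000-compound diverse Life Chemicals library against Leishmania infantum MHOM/MA(BE)/67 amastigotes inside murine peritoneal macrophage host cells.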

[3] = system: Plasmodium falciparum K1; experiment: WHO-TDR: Malaria; format: functional, organism-based, Homo sapiens; details: Erythrocyte
In short: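 Values are IC50 figures for antiplasmodial potency. They come from a whole-organism screen of 10,000 diverse Life Chemicals compounds against Plasmodium falciparum K1 growing inside human red blood cells, run by previously published standard procedures.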

[4] = system: Trypanosoma brucei brucei; experiment: WHO-TDR: Human African Trypanosomiasis (HAT); format: functional, organism-based; details: Squib-427
In short: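 Values are IC50 figures for antiparasitic potency. They come from a whole-organism screen of 10,000 diverse Life Chemicals compounds against bloodstream-form Trypanosoma brucei (Squib 427 strain).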

[5] = system: Trypanosoma cruzi; experiment: WHO-TDR: Chagas disease; format: functional, organism-based, Homo sapiens; details: MRC5
In short: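 Intracellular amastigotes of the Trypanosoma cruzi Tulahuen CL2 beta-galactosidase strain, grown in MRC-5SV2 human lung fibroblast host cells, were tested in a whole-organism screen. The compounds came from a 10,000-member diverse Life Chemicals library that had been filtered for drug-likeness and reactive groups. Previously published standard procedures were followed, with a reference drug as positive control, and potency is reported as IC50.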

[6] = system: Brugia malayi; experiment: WHO-TDR: Lymphatic Filariasis; format: functional; parameters: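 tested at 10 µM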
In short: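 The screening set was a 10,000-compound diverse library from Life Chemicals, filtered for drug-likeness and for reactive groups. It was run against Brugia malayi microfilariae as whole organisms, using previously published standard procedures. Reference drugs acted as positive controls, and activity is reported both as percent inhibition and as IC50.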

[7] = WHO-TDR: Cytotoxicity; format: toxicity, cell-based; details: human, MRC5 cells
[8] = system: Schistosoma mansoni; experiment: WHO-TDR: Schistosomiasis; format: functional; parameters: concentration or dose not given beside the values
In short: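 Percent inhibition and IC50 describe activity against whole Schistosoma mansoni worms of the Puerto Rican strain, tested as larvae and/or adults. The compounds screened were a diverse set of 10,000 from Life Chemicals, filtered for drug-likeness and reactive groups. Testing followed previously published standard procedures, with a reference drug as positive control.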

SMILES	IC50 [2]	IC50 [3]	IC50 [4]	% Inhibition [1]	IC50 [5]	% Inhibition [6]	IC50 [7]	% Inhibition [8]
O=S(=O)(CCCOc1ccc2c(c1)OCO2)NCCc1c[nH]c2ccccc12	> 12.1 mg/L	> 12.1 mg/L	> 12.1 mg/L	100%	3.12 mg/L (≈ 7.74 µM)	0%	> 12.1 mg/L	0%
O=S(=O)(CCCOc1ccc(F)cc1)NCc1ccccc1Cl	> 10.7 mg/L	> 10.7 mg/L	> 10.7 mg/L	100%	7.84 mg/L (≈ 21.9 µM)	0%	> 10.7 mg/L	0%
O=S(=O)(CCCOc1ccc(F)cc1)NCCCc1ccccc1	> 10.5 mg/L	> 10.5 mg/L	> 10.5 mg/L	100%	> 10.5 mg/L	0%	10.5 mg/L (≈ 30 µM)	0%
O=S(=O)(CCCOc1ccc(F)cc1)N1CCc2ccccc21	> 10.1 mg/L	> 10.1 mg/L	3.22 mg/L (≈ 9.6 µM)	100%	3.09 mg/L (≈ 9.2 µM)	0%	> 10.1 mg/L	0%
O=S(=O)(CCCOc1ccc(F)cc1)NCc1c(F)cccc1F	0.349 mg/L (≈ 0.971 µM)	> 10.8 mg/L	> 10.8 mg/L	50%	5.73 mg/L (≈ 16 µM)	0%	> 10.8 mg/L	0%
O=S(=O)(CCCOc1ccc(F)cc1)NC1CCN(Cc2ccccc2)CC1	> 12.2 mg/L	> 12.2 mg/L	3.86 mg/L (≈ 9.49 µM)	100%	> 12.2 mg/L	0%	> 12.2 mg/L	50%
NC(=O)c1ccc(NC(=O)CCCn2nc(-c3ccc(Cl)cc3)ccc2=O)cc1	> 12.3 mg/L	> 12.3 mg/L	> 12.3 mg/L	100%	> 12.3 mg/L	0%	> 12.3 mg/L	16.7%
O=C(CCCn1nc(-c2ccc(F)cc2)ccc1=O)Nc1ccc(C(F)(F)F)cc1	> 12.6 mg/L	> 12.6 mg/L	> 12.6 mg/L	100%	> 12.6 mg/L	0%	> 12.6 mg/L	0%
CCOc1ccc(-c2ccc(=O)n(CCCC(=O)Nc3ccccc3SC)n2)cc1	> 12.7 mg/L	> 12.7 mg/L	> 12.7 mg/L	100%	8.92 mg/L (≈ 21.1 µM)	0%	> 12.7 mg/L	0%
COc1ccc2nc(-c3ccc(OC)c(NC(=O)c4c(F)cccc4Cl)c3)cn2n1	0.415 mg/L (≈ 0.972 µM)	> 12.8 mg/L	> 12.8 mg/L	0%	> 12.8 mg/L	0%	> 12.8 mg/L	0%
CCC(C(=O)Nc1cc(-c2cn3nc(OC)ccc3n2)ccc1Cl)c1ccccc1 (stereo not drawn)	> 12.6 mg/L	> 12.6 mg/L	> 12.6 mg/L	100%	8.38 mg/L (≈ 19.9 µM)	0%	> 12.6 mg/L	0%
COc1ccc2nc(-c3ccc(F)c(NC(=O)Cc4ccccc4)c3)cn2n1	0.366 mg/L (≈ 0.972 µM)	> 11.3 mg/L	> 11.3 mg/L	0%	> 11.3 mg/L	0%	> 11.3 mg/L	25%
CCC(=O)Nc1ccc(S(=O)(=O)NCCc2ccc(N3CCCC3)cc2)c(C)c1	> 12.5 mg/L	> 12.5 mg/L	6.95 mg/L (≈ 16.7 µM)	100%	5.06 mg/L (≈ 12.2 µM)	0%	> 12.5 mg/L	0%
CCSc1nc(-c2ccccc2)c(NC(C)=O)s1	0.27 mg/L (≈ 0.97 µM)	> 8.35 mg/L	> 8.35 mg/L	0%	> 8.35 mg/L	0%	> 8.35 mg/L	0%
CCOc1ccccc1C(=O)Nc1sc(SCC(N)=O)nc1-c1ccccc1	> 12.4 mg/L	> 12.4 mg/L	3.97 mg/L (≈ 9.6 µM)	100%	7.06 mg/L (≈ 17.1 µM)	0%	> 12.4 mg/L	0%
NC(=O)CSc1nc(-c2ccccc2)c(NC(=O)c2cc3ccccc3o2)s1	> 12.3 mg/L	> 12.3 mg/L	> 12.3 mg/L	100%	> 12.3 mg/L	33.33%	> 12.3 mg/L	25%
Cc1csc(NC(=O)CSc2nc(-c3ccccc3)c(N)s2)n1	0.352 mg/L (≈ 0.971 µM)	> 10.9 mg/L	> 10.9 mg/L	50%	7.18 mg/L (≈ 19.8 µM)	33.33%	> 10.9 mg/L	0%
Cc1nnc(NC(=O)CSc2nc(-c3ccccc3)c(N)s2)s1	0.353 mg/L (≈ 0.971 µM)	> 10.9 mg/L	> 10.9 mg/L	0%	> 10.9 mg/L	33.33%	> 10.9 mg/L	16.7%
Cc1cc(-c2nnc(NC(=O)c3nc4ccccc4s3)o2)nn1C	> 10.2 mg/L	> 10.2 mg/L	> 10.2 mg/L	100%	3.72 mg/L (≈ 10.9 µM)	33.33%	> 10.2 mg/L	0%
Cc1cc(-c2nnc(NC(=O)CSc3ccc(F)cc3)o2)nn1C	0.337 mg/L (≈ 0.97 µM)	> 10.4 mg/L	> 10.4 mg/L	0%	> 10.4 mg/L	33.33%	> 10.4 mg/L	0%

Further lines, with some results ahead:

IC50 [2]	IC50 [3]	IC50 [4]	SMILES	% Inhibition [1]	IC50 [5]	% Inhibition [6]	IC50 [7]	% Inhibition [8]
> 12.6 mg/L	> 12.6 mg/L	4.04 mg/L (≈ 9.6 µM)	O=C(CCCn1nc(-c2ccccc2)ccc1=O)N1CCN(c2ccccc2F)CC1	100%	3.81 mg/L (≈ 9.07 µM)	0%	> 12.6 mg/L	25%
0.342 mg/L (≈ 0.97 µM)	> 10.6 mg/L	> 10.6 mg/L	COc1ccc(CCC(=O)NCCc2ccc(N3CCCC3)cc2)cc1	0%	> 10.6 mg/L	0%	> 10.6 mg/L	0%
4.24 mg/L (≈ 9.71 µM)	> 13.1 mg/L	4.14 mg/L (≈ 9.49 µM)	Cc1cc(-c2nnc(NC(=O)C3CCCCN3S(=O)(=O)c3cccs3)o2)nn1C (stereo not drawn)	100%	4.26 mg/L (≈ 9.75 µM)	33.33%	4.91 mg/L (≈ 11.2 µM)	0%
0.33 mg/L (≈ 0.972 µM)	> 10.2 mg/L	> 10.2 mg/L	CC(C)CC(=O)NCCOc1ccc2nnc(-c3ccccc3)n2n1	0%	> 10.2 mg/L	33.33%	> 10.2 mg/L	16.7%
0.425 mg/L (≈ 0.971 µM)	> 13.1 mg/L	> 13.1 mg/L	O=C(CCSc1ccccc1)NCCOc1ccc2nnc(-c3ccc(F)cc3)n2n1	0%	> 13.1 mg/L	33.33%	> 13.1 mg/L	41.7%
> 9.76 mg/L	> 9.76 mg/L	> 9.76 mg/L	CC(C)(C)C(=O)N1CCN(c2ccc(-c3ccncc3)nn2)CC1	0%	> 9.76 mg/L	33.33%	> 9.76 mg/L	100%
0.37 mg/L (≈ 0.97 µM)	> 11.4 mg/L	> 11.4 mg/L	O=C(c1ccc(F)cc1F)N1CCN(c2ccc(-c3cccnc3)nn2)CC1	0%	> 11.4 mg/L	33.33%	> 11.4 mg/L	0%
> 9.28 mg/L	1.05 mg/L (≈ 3.39 µM)	2.94 mg/L (≈ 9.49 µM)	O=C(C1CC1)N1CCN(c2ccc(-c3ccccn3)nn2)CC1	100%	2.1 mg/L (≈ 6.77 µM)	33.33%	2.38 mg/L (≈ 7.7 µM)	25%
1.81 mg/L (≈ 4.46 µM)	0.548 mg/L (≈ 1.35 µM)	3.85 mg/L (≈ 9.49 µM)	COc1cccc(C(=O)N2CCN(c3ccc(-c4ccccn4)nn3)CC2)c1OC	100%	0.421 mg/L (≈ 1.04 µM)	33.33%	5.68 mg/L (≈ 14 µM)	33.3%
3.09 mg/L (≈ 9.49 µM)	1.13 mg/L (≈ 3.46 µM)	3.09 mg/L (≈ 9.49 µM)	CC(C)CC(=O)N1CCN(c2ccc(-c3ccccn3)nn2)CC1	100%	0.763 mg/L (≈ 2.34 µM)	33.33%	3.86 mg/L (≈ 11.9 µM)	25%
0.328 mg/L (≈ 0.972 µM)	4.13 mg/L (≈ 12.3 µM)	3.2 mg/L (≈ 9.49 µM)	O=C(C1CCCC1)N1CCN(c2ccc(-c3ccccn3)nn2)CC1	0%	1.19 mg/L (≈ 3.52 µM)	33.33%	4.9 mg/L (≈ 14.5 µM)	41.7%
